Measured values reported in ChEMBL document CHEMBL3797147, “Nitric oxide production inhibition and mechanism of phenanthrene analogs in lipopolysaccharide-stimulated RAW264.7 macrophages” (Bioorg Med Chem Lett, 2016).
Calls of active or inactive are those of the source. No cut-off for these calls is given here.

Columns and labels:
[1] = test system: RAW264.7; experiment: Anti-inflammatory activity in mouse RAW264.7 cells assessed as LPS-induced nitric oxide production level at 50 uM pre-incubated for 2 hrs before LPS stimulation for 24 hrs by Griess assay relative to untreated control; type: functional
How it was run: (§1)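 Cells pretreated with compound at various concentrations for 2 h, then LPS 0.5 µg/mL added for 24 h; nitrite in medium read with Griess reagent; means ± SD of triplicates.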

[2] = Cytotoxicity against mouse RAW264.7 cells assessed as cell viability at 50 uM incubated for 24 hrs by Alamar-Blue assay; type: cell-based; conditions: read-out: Activity
[3] = test system: RAW264.7; experiment: Inhibition of LPS-induced IL-6 protein expression in mouse RAW264.7 cells at 1 to 50 uM pre-incubated for 2 hrs before LPS stimulation for 24 hrs by ELISA
[4] = target: T1, NF-kappa-B inhibitor alpha (Mus musculus) (UniProt Q9Z1E3); experiment: Inhibition of LPS-induced IkappaB-alpha degradation in mouse RAW264.7 cells at 1 to 50 uM pre-incubated before LPS stimulation for 5 mins by Western blotting method
T1 sequence (whole entry): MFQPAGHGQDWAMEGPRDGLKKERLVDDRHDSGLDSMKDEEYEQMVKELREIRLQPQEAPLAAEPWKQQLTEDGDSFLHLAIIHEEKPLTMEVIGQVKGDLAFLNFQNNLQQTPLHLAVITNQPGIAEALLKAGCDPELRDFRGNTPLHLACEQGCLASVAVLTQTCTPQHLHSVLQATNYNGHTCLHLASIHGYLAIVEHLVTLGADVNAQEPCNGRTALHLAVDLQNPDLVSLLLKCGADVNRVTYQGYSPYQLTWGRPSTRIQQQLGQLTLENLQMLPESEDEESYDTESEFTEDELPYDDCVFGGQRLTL

[5] = test system: RAW264.7; experiment: Inhibition of LPS-induced iNOS protein expression in mouse RAW264.7 cells pre-incubated for 2 hrs before LPS stimulation for 24 hrs by Western blotting method; type: functional, cell-based
How it was run: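 Cells in 6-well plates pretreated (1, 10, 50 µM; BAY 11-7082 10 µM) for 2 h, LPS 0.5 µg/mL 24 h; lysates immunoblotted with anti-iNOS, GAPDH loading control.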

[6] = target: RAC-alpha serine/threonine-protein kinase (Mus musculus) (UniProt P31750); experiment: Inhibition of LPS-induced AKT phosphorylation in mouse RAW264.7 cells at 1 to 50 uM pre-incubated for 30 mins before LPS stimulation for 30 mins by Western blotting method
[7] = target: JNK1/JNK2 (Mus musculus) (UniProt Q91Y86+Q9WTU6); experiment: Inhibition of LPS-induced JNK1/2 MAPK phosphorylation in mouse RAW264.7 cells at 1 to 50 uM pre-incubated for 2 hrs before LPS stimulation for 30 mins by Western blotting method
[8] = target: T1, NF-kappa-B inhibitor alpha (Mus musculus); experiment: Inhibition of LPS-induced IkappaB-alpha phosphorylation in mouse RAW264.7 cells at 1 to 50 uM pre-incubated before LPS stimulation for 5 mins by Western blotting method
[9] = test system: RAW264.7; experiment: Anti-inflammatory activity in mouse RAW264.7 cells assessed as reduction in LPS-induced nitric oxide production level pre-incubated for 2 hrs before LPS stimulation for 24 hrs by Griess assay relative to untreated control; type: functional, cell-based; how it was run: as §1
[10] = target: Mitogen-activated protein kinase 1 and 3 (ERK2 and ERK1) (Mus musculus) (UniProt P63085+Q63844); experiment: Inhibition of LPS-induced ERK1/2 MAPK phosphorylation in mouse RAW264.7 cells at 1 to 50 uM pre-incubated for 2 hrs before LPS stimulation for 30 mins by Western blotting method
[11] = target: MAP kinase p38 (Mus musculus) (UniProt P47811+O08911+Q9WUI1+Q9Z1B7); experiment: Inhibition of LPS-induced p38 MAPK phosphorylation in mouse RAW264.7 cells at 1 to 50 uM pre-incubated for 2 hrs before LPS stimulation for 30 min by Western blotting method
[12] = test system: RAW264.7; experiment: Inhibition of LPS-induced IL-1beta mRNA expression in mouse RAW264.7 cells pre-incubated for 2 hrs before LPS stimulation for 24 hrs by qRT-PCR method; type: functional, cell-based
How it was run: (§2)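 Cells in 6-well plates pretreated (1, 10, 50 µM; BAY 11-7082 10 µM reference) 2 h before LPS 0.5 µg/mL for 24 h; IL-1b and IL-6 mRNA by qRT-PCR against GAPDH; mean ± SD of three experiments in triplicate.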

[13] = test system: RAW264.7; experiment: Inhibition of LPS-induced iNOS mRNA expression in mouse RAW264.7 cells pre-incubated for 2 hrs before LPS stimulation for 24 hrs by qRT-PCR method; type: functional, cell-based
How it was run: (§3)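 Cells pretreated with compound or 10 µM BAY 11-7082 for 2 h, then LPS 0.5 µg/mL for 24 h; total RNA extracted, iNOS mRNA by qRT-PCR normalised to GAPDH.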

[14] = test system: RAW264.7; experiment: Inhibition of LPS-induced IL-6 mRNA expression in mouse RAW264.7 cells pre-incubated for 2 hrs before LPS stimulation for 24 hrs by qRT-PCR method; type: functional, cell-based; how it was run: as §2
[15] = test system: RAW264.7; experiment: Inhibition of LPS-induced IL-6 mRNA expression in mouse RAW264.7 cells at 10 uM pre-incubated for 2 hrs before LPS stimulation for 24 hrs by qRT-PCR method; type: functional, cell-based; how it was run: as §2
[16] = test system: RAW264.7; experiment: Anti-inflammatory activity in mouse RAW264.7 cells assessed as LPS-induced nitric oxide production level at 10 uM pre-incubated for 2 hrs before LPS stimulation for 24 hrs by Griess assay relative to untreated control; type: functional; how it was run: as §1
[17] = test system: RAW264.7; experiment: Inhibition of LPS-induced IL-1beta mRNA expression in mouse RAW264.7 cells at 10 uM pre-incubated for 2 hrs before LPS stimulation for 24 hrs by qRT-PCR method; type: functional, cell-based; how it was run: as §2
[18] = test system: RAW264.7; experiment: Inhibition of LPS-induced iNOS mRNA expression in mouse RAW264.7 cells at 10 uM pre-incubated for 2 hrs before LPS stimulation for 24 hrs by qRT-PCR method; type: functional, cell-based; how it was run: as §3

Mitogen-activated protein kinase 1 and 3 (ERK2 and ERK1) (Mus musculus), sequence (P63085 whole entry, looked up): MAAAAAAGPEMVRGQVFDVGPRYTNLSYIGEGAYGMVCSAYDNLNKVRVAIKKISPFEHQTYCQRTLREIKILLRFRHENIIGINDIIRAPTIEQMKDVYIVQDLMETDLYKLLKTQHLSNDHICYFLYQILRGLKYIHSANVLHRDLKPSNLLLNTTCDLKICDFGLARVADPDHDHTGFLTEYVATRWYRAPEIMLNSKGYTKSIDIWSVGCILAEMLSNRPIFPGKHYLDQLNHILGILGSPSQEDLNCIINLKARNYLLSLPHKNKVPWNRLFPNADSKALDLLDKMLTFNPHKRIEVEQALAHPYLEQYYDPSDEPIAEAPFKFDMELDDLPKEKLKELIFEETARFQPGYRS
Mitogen-activated protein kinase 1 and 3 (ERK2 and ERK1) (Mus musculus), sequence (Q63844 whole entry, looked up): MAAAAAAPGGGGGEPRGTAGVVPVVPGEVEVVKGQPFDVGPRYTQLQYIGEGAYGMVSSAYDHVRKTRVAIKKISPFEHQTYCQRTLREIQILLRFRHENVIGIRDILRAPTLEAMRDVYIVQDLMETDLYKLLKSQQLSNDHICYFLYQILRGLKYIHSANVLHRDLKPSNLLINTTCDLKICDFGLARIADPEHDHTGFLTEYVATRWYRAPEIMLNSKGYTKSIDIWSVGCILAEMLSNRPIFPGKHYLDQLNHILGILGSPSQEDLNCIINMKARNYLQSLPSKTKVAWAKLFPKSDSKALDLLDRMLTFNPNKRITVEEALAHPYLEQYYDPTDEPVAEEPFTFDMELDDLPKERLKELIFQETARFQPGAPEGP
RAC-alpha serine/threonine-protein kinase (Mus musculus), sequence (P31750 whole entry): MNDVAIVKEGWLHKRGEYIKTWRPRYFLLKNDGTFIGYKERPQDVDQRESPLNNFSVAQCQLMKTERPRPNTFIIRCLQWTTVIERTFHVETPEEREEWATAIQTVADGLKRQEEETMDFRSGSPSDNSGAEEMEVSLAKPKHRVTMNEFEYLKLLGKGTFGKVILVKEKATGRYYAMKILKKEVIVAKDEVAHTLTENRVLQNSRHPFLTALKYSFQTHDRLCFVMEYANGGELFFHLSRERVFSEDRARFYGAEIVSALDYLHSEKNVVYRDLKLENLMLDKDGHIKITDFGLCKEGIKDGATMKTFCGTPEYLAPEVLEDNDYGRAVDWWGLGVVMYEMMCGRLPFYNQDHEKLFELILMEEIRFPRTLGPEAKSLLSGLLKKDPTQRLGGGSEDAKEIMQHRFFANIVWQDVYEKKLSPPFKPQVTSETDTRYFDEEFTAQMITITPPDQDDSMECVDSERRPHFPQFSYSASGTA
JNK1/JNK2 (Mus musculus), sequence (Q91Y86 whole entry, looked up): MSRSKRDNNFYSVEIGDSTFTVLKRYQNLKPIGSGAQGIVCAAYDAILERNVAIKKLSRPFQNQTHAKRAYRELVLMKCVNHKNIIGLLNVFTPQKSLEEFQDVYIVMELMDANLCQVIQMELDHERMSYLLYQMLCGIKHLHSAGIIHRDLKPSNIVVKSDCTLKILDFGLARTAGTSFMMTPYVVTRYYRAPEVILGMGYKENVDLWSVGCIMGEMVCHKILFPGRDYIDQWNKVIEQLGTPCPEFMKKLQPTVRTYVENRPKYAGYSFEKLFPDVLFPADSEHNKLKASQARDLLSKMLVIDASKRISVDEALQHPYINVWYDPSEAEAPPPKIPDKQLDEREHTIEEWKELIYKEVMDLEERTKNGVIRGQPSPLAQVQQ
JNK1/JNK2 (Mus musculus), sequence (Q9WTU6 whole entry, looked up): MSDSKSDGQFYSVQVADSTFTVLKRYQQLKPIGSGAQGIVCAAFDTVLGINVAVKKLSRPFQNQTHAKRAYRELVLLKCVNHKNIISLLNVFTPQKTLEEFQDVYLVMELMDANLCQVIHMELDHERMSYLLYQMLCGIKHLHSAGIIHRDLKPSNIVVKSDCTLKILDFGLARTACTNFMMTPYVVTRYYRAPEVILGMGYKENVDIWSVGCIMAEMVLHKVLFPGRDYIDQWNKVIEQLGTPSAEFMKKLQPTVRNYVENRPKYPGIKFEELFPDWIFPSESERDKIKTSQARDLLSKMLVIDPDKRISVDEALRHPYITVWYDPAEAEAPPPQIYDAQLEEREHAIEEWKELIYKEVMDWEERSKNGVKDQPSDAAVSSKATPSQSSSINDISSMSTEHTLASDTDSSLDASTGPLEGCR

COC(=O)c1cc2cc(OC)c(OC)cc2c2cc(OC)c(OC)cc12
Activity [1]: 45.3%
viability at 24 h, 50 µM [2]: 101%

COC(=O)/C(=C/c1ccc(OC)c(OC)c1)c1ccc(OC)c(OC)c1
inhibition [3]: Active
inhibition [4]: Active
inhibition [5]: Dose-dependent effect
inhibition [6]: Active
inhibition [7]: inactive
inhibition [8]: Active
IC50 [9]: 5.05 µM
inhibition [10]: inactive
Activity [1]: 3.9%
inhibition [11]: Active
inhibition [12]: Dose-dependent effect
inhibition [13]: Dose-dependent effect
inhibition [14]: Dose-dependent effect
viability at 24 h, 50 µM [2]: 114%

COC(=O)/C(=C\c1ccc2c(c1)OCO2)c1ccc(OC)c(OC)c1
Activity [1]: 79%
viability at 24 h, 50 µM [2]: 56.1%

COC(=O)/C(=C/c1cccc(OC)c1)c1ccc(OC)c(OC)c1
Activity [1]: 84.6%
viability at 24 h, 50 µM [2]: 76.5%

Cc1ccc(S(=O)(=O)/C=C/C#N)cc1
inhibition [15]: Active
Activity [16]: 1.2%
inhibition [17]: Active
inhibition [18]: Active

COc1ccc(/C=C(/C(=O)O)c2ccc(OC)c(OC)c2)cc1OC
Activity [1]: 64.3%
viability at 24 h, 50 µM [2]: 121%

COC(=O)/C(=C/c1ccc2c(c1)OCO2)c1ccc(OC)c(OC)c1
Activity [1]: 109.2%
viability at 24 h, 50 µM [2]: 88%

COC(=O)c1cc2cc3c(cc2c2cc(OC)c(OC)cc12)OCO3
Activity [1]: 75%
viability at 24 h, 50 µM [2]: 101%

COC(=O)/C(=C/c1ccc(OC)c(OC)c1)c1ccc(OC)cc1
IC50 [9]: 37.3 µM
Activity [1]: 45.5%
viability at 24 h, 50 µM [2]: 66.7%

COc1ccc(/C(=C\c2ccc3c(c2)OCO3)C(=O)O)cc1OC
Activity [1]: 86%
viability at 24 h, 50 µM [2]: 123%

COc1cc2c(C(=O)O)cc3cc4c(cc3c2cc1OC)OCO4
Activity [1]: 53.1%
viability at 24 h, 50 µM [2]: 107%

COC(=O)c1cc2cc(OC)c(OC)cc2c2cc(OC)ccc12
Activity [1]: 83%
viability at 24 h, 50 µM [2]: 99.7%

COc1ccc(/C(=C/c2ccc3c(c2)OCO3)C(=O)O)cc1OC
Activity [1]: 106.9%
viability at 24 h, 50 µM [2]: 103%

CCN(CC)C(=O)c1cc2cc(OC)c(OC)cc2c2cc(OC)c(OC)cc12
IC50 [9]: 20.3 µM
Activity [1]: 39.8%
viability at 24 h, 50 µM [2]: 94.7%

CCN(CC)C(=O)/C(=C/c1ccc(OC)c(OC)c1)c1ccc(OC)c(OC)c1
Activity [1]: 92.7%
viability at 24 h, 50 µM [2]: 111%

COc1cc2cc(C(=O)O)c3cc(OC)c(OC)cc3c2cc1OC
Activity [1]: 78.2%
viability at 24 h, 50 µM [2]: 101%

COc1ccc(/C=C(\C(=O)O)c2ccc(OC)c(OC)c2)cc1OC
Activity [1]: 120.7%
viability at 24 h, 50 µM [2]: 106%

COc1cc2cc(C#N)c3cc(OC)c(OC)cc3c2cc1OC
Activity [1]: 108.8%
viability at 24 h, 50 µM [2]: 102%

COc1ccc(/C=C(\C#N)c2ccc(OC)c(OC)c2)cc1OC
Activity [1]: 46.7%
viability at 24 h, 50 µM [2]: 96.7%

COC(=O)c1cc2cc(OC)ccc2c2cc(OC)c(OC)cc12
Activity [1]: 48.8%
viability at 24 h, 50 µM [2]: 99.3%

COC(=O)/C(=C\c1ccc(OC)c(OC)c1)c1ccc(OC)c(OC)c1
Activity [1]: 98.7%
viability at 24 h, 50 µM [2]: 91.1%
